Measured values: ChEMBL document CHEMBL2331313, “Synthesis and SAR study of modulators inhibiting tRXRα-dependent AKT activation” (Eur J Med Chem, 2013)
Activity calls are given as the source filed them. No cut-off for these calls is given here.

What was measured:
[1] = molecular target: T1, Retinoic acid receptor RXR-alpha (Homo sapiens, UniProt P19793); test: Displacement of [3H]-9-cis-RA from human GST-tagged N-terminal truncated RXRalpha after 1 hr by liquid scintillation counting
T1 sequence (P19793 whole entry): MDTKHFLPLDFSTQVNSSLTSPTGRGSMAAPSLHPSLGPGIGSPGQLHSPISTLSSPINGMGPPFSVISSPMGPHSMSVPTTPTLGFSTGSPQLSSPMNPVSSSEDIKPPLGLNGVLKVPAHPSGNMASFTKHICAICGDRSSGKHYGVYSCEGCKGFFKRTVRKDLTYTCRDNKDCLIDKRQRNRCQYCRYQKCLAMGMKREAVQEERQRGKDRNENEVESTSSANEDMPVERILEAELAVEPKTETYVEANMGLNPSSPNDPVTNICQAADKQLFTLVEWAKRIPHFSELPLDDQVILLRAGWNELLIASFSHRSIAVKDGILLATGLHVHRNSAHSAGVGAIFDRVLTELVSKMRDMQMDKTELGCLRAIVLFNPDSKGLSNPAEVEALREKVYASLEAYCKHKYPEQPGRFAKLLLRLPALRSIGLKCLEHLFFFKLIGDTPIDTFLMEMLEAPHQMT
In short: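 GST-tagged human RXRα-LBD (223–462) preincubated with unlabeled 9-cis-RA or test compound at varied concentrations in binding buffer (0.15 M KCl, 10 mM Tris·HCl pH 7.4, 8% glycerol, 0.5% CHAPS), 4°C, 1 h; [3H]-9-cis-RA then added to 7.5 nM final, overnight at 4°C. Receptor captured on glutathione sepharose beads; bound radioligand counted by liquid scintillation.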

ZR-75-1 [2] = test: Induction of apoptosis in human ZR75-1 cells assessed as PARP cleavage at 30 uM after 6 hrs by Western blot analysis; type: functional, cell-based
In short: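 ZR-75-1 cells (RPMI1640, 10% FBS) treated with vehicle or 30 μM compound for 6 hr. Lysates run on 10% SDS-PAGE, blotted to PVDF and probed with anti-PARP (1:3000) for cleavage, ECL detection.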

ZR-75-1 [3] = test: Cytotoxicity against human ZR75-1 cells after 24 hrs by MTT assay; type: functional, cell-based
In short: (§1)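 Cells in RPMI1640 with 10% FBS (37°C, 5% CO2) treated with various concentrations for 24 hr in 96-well format. MTT at 2 mg/mL added for 4 hr at 37°C, formazan dissolved in DMSO, absorbance read at 570 nm for viability.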

PC-3 = test: Cytotoxicity against human PC3 cells after 24 hrs by MTT assay; type: functional, cell-based; in short: as §1
HCT-116 = test: Induction of apoptosis in human HCT116 cells assessed as increase in TNFalpha-induced PARP cleavage at 40 uM after 4 hrs by Western blot analysis; type: functional, cell-based
HeLa = test: Decrease in TNFalpha-induced Akt phosphorylation in RXRalpha-knockdown human HeLa cells at 20 uM incubated for 1 hr prior to TNFalpha-induction measured after 30 mins by Western blot analysis; type: functional, cell-based
[4] = molecular target: T1, Retinoic acid receptor RXR-alpha; test: Displacement of [3H]-9-cis-RA from RXRalpha (unknown origin) by liquid scintillation counting
[5] = molecular target: T2, Retinoic acid receptor RXR-alpha (Homo sapiens) (UniProt P19793); test: Antagonist activity at RXRalpha (unknown origin) expressed in HCT116 cells assessed as inhibition of 9-cis-RA-induced galactosidase activity after 12 hrs by gal4 reporter gene assay; type: cell-based; conditions: HCT-116, in the assay text read “luciferase activity” for “galactosidase activity”
T2 sequence (whole entry): T1 sequence (P19793 whole entry)
In short: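 GAL4-RXRα-LBD transactivation in HCT-116 cells: cells transfected for 24 hr with pG5 luciferase reporter (50 ng/well) plus pGAL4-RXRα-LBD vector (50 ng/well), then exposed to 9-cis-RA (10^-7 M) together with varied compound concentrations for 12 hr. Luciferase read by dual-luciferase assay. Cells grown in DMEM with 10% FBS, 37°C, 5% CO2.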

[6] = molecular target: T2, Retinoic acid receptor RXR-alpha (Homo sapiens); test: Inhibition of RXRalpha in human HepG2 cells assessed as inhibition of TNFalpha-induced Akt phosphorylation; type: cell-based
[7] = molecular target: T2, Retinoic acid receptor RXR-alpha (Homo sapiens); test: Inhibition of RXRalpha in human HCT116 cells assessed as inhibition of TNFalpha-induced Akt phosphorylation; type: cell-based; conditions: HCT-116
[8] = molecular target: T2, Retinoic acid receptor RXR-alpha (Homo sapiens); test: Inhibition of RXRalpha in human A549 cells assessed as inhibition of TNFalpha-induced Akt phosphorylation at 30 uM incubated for 1 hr prior to TNFalpha-induction measured after 30 mins by Western blot analysis; type: cell-based
In short: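 A549 cells (DMEM, 10% FBS) pretreated 1 hr with 30 μM compound, then TNFα (10 ng/mL) for 30 min. Phospho-AKT (1:1000) and total AKT (1:1000) immunoblotted after 10% SDS-PAGE, with ECL detection.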

`CC1=C(CCC(=O)O)c2cc(F)ccc2/C1=C\c1ccc(C(C)C)cc1` showed an IC50 [1] of 5.71 µM.

`CC1=C(CC(=O)O)c2cc(Cl)ccc2/C1=C\c1ccc(C(C)C)cc1` showed an IC50 [1] of no less than 100 µM.

With `CC(C)c1ccc(/C=C2\C=C(CC(=O)O)c3cc(F)ccc32)cc1` the Activity (ZR-75-1 [2]) was “Active”, the Activity (ZR-75-1 [3]) was “Dose-dependent effect” and the Activity (PC-3) was “Dose-dependent effect”. For the same molecule, the IC50 [1] was 1.6 µM, the Activity (HCT-116) was “Active” and the Activity (HeLa) was “inactive”.

Work on `CC1=C(CC(=O)O)c2cc(F)ccc2/C1=C\c1cccc(C(F)(F)F)c1` yielded an IC50 [1] of 8.27 µM.

In the case of `CC1=C(CC(=O)O)c2cc(F)ccc2/C1=C\c1ccc([S+](C)[O-])cc1` (stereo unspecified), the Activity (ZR-75-1 [2]) is reported as “Active”, the IC50 [4] is reported as 82.9 µM and the Activity (HCT-116) is reported as “Active”.

`CC1=C(CC(=O)O)c2cc(F)ccc2/C1=C\c1ccc(C(C)(C)C)cc1` was tested, and the IC50 [1] was no less than 100 µM.

`COc1cccc(/C=C2/C(C)=C(CC(=O)O)c3cc(F)ccc32)c1` showed an IC50 [1] of no less than 100 µM.

`CC1=C(CC(=O)O)c2cc(F)ccc2/C1=C\c1ccc(C(C)C)cc1` was tested, and the Activity (ZR-75-1 [2]) was “Active”, the inhibition [5] was “Dose-dependent effect” and the inhibition [6] was “Active”. For the same molecule, the IC50 [4] was 2.4 µM, the inhibition [7] was “Active” and the inhibition [8] was “Active”. For the same molecule, the Activity (HCT-116) was “Active”.

Molecule `CCC1=C(CC(=O)O)c2cc(F)ccc2/C1=C\c1ccc(C(C)C)cc1` has an IC50 [1] of 6.29 µM.

For `CC1=C(CC(N)=O)c2cc(F)ccc2/C1=C\c1ccc(C(C)C)cc1`, the IC50 [1] was no less than 100 µM.

`CC1=C(CCC#N)c2cc(F)ccc2/C1=C\c1ccc(C(C)C)cc1` gave an IC50 [1] of no less than 100 µM.

With `CC1=C(CC(=O)O)c2cc(F)ccc2/C1=C\c1ccc(N(C)C)cc1` the IC50 [1] was no less than 100 µM.

In the case of `CC1=C(CC(=O)O)c2cc(F)ccc2/C1=C\c1ccc(C(F)(F)F)cc1`, the IC50 [1] is reported as 4.73 µM.

For `CC1=C(CC(N)=O)c2cc(F)ccc2/C1=C/c1ccc(C(C)C)cc1`, the IC50 [1] was no less than 100 µM.

Molecule `CC(=O)Nc1ccc(/C=C2/C(C)=C(CC(=O)O)c3cc(F)ccc32)cc1` has an IC50 [1] of no less than 100 µM.

`CC1=C(CC(=O)O)c2cc(C)ccc2/C1=C\c1ccc(C(C)C)cc1` gave an IC50 [1] of no less than 100 µM.

`COc1ccc(/C=C2/C(C)=C(CC(=O)O)c3cc(F)ccc32)cc1` gave an IC50 [1] of no less than 100 µM.

Molecule `CC1=C(CC(=O)O)c2cc(F)ccc2/C1=C\c1ccccc1` has an IC50 [1] of 10.7 µM.

Work on `CC1=C(CC(=O)O)c2cc(F)ccc2/C1=C\c1cccc(C#N)c1` yielded an IC50 [1] of no less than 100 µM.

Molecule `CCOc1ccc(/C=C2/C(C)=C(CC(=O)O)c3cc(F)ccc32)cc1` has an IC50 [1] of no less than 100 µM.

`CC1=C(CC(=O)O)c2cc(F)ccc2/C1=C\c1ccc(C#N)cc1` showed an IC50 [1] of no less than 100 µM.

In the case of `CC1=C(CC(=O)O)c2ccccc2/C1=C\c1ccc(C(C)C)cc1`, the IC50 [1] is reported as no less than 100 µM.

For `CCc1ccc2c(c1)C(CC(=O)O)=C(C)/C2=C/c1ccc(C(C)C)cc1`, the IC50 [1] was no less than 100 µM.

`CC1=C(CC(=O)O)c2cc(F)ccc2/C1=C\c1ccc(-c2ccccn2)cc1` was tested, and the IC50 [1] was no less than 100 µM.

With `COc1ccc2c(c1)C(CC(=O)O)=C(C)/C2=C/c1ccc(C(C)C)cc1` the IC50 [1] was no less than 100 µM.

`CC(C)CC1=C(CC(=O)O)c2cc(F)ccc2/C1=C\c1ccc(C(C)C)cc1` gave an IC50 [1] of 3.15 µM.

With `CCOc1ccc2c(c1)C(CC(=O)O)=C(C)/C2=C/c1ccc(C(C)C)cc1` the IC50 [1] was 3.08 µM.

Molecule `CC1=C(CC(=O)O)c2cc(C(C)C)ccc2/C1=C\c1ccc(C(C)C)cc1` has an IC50 [1] of no less than 100 µM.
